ChEMBL document CHEMBL4842372, “Discovery of ARD-2585 as an Exceptionally Potent and Orally Active PROTAC Degrader of Androgen Receptor for the Treatment of Advanced Prostate Cancer” (J Med Chem, 2021)
Values belong to the compound of their own block, whether it stands above or below them. Activity calls are given as the source filed them. The rule behind the calls is not given here.

What was measured:
[1] = biological target: Protein cereblon/Androgen receptor (Homo sapiens, UniProt P10275+Q96SW2); experiment: Protac activity at CRBN/AR in human VCaP cells assessed as AR degradation after 24 hrs by Western blot analysis; assay type: cell-based
[2] = Oral bioavailability in SCID mouse at 3 mg/kg by LC-MS/MS analysis; assay type: ADME, organism-based; settings: in vivo
[3] = system: VCaP; experiment: Growth inhibition of human VCaP cells assessed as cell viability by WST-8 assay; assay type: functional, cell-based
[4] = system: LNCaP; experiment: Growth inhibition of human LNCaP cells carrying AR T878A mutant assessed as cell viability by WST-8 assay; assay type: functional, cell-based
[5] = system: VCaP; experiment: Antitumor activity against human VCaP cells xenografted in CB17:SCID mouse assessed as reduction in AR protein level in tumor at 20 mg/kg, po measured for 6 to 24 hrs by Western blot analysis; assay type: functional, organism-based; settings: time 6-24 hrs
Outline: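 VCaP xenografts in male CB17 SCID mice grown to about 200 mm3; single oral gavage dose of 20 mg/kg in 100% PEG200; tumors collected at 6 and 24 h, RIPA lysates blotted for AR with GAPDH as loading control, band intensity normalised to loading control.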

[6] = Drug distribution in plasma of CB17:SCID mouse xenografted with human VCaP cells at 20 mg/kg, po measured at 6 hrs by LCMS analysis; assay type: ADME, organism-based
Outline: (§1)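 Tumor-bearing male CB17 SCID mice (VCaP xenografts) given one 20 mg/kg oral dose in 100% PEG200, three mice per time point; plasma, tumor, liver, kidney, prostate and heart taken at 1, 6 and 24 h; tissues homogenised in water/acetonitrile, protein precipitated with cold acetonitrile, drug quantified by LC–MS/MS; ratios are tissue over plasma level.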

[7] = Drug distribution in plasma of CB17:SCID mouse xenografted with human VCaP cells at 20 mg/kg, po measured at 24 hrs by LCMS analysis; assay type: ADME, organism-based; outline: as §1
[8] = Drug distribution in prostate gland of CB17:SCID mouse xenografted with human VCaP cells at 20 mg/kg, po measured at 6 hrs by LCMS analysis; assay type: ADME, organism-based; settings: read-out: Drug uptake; outline: as §1
[9] = Drug distribution in prostate gland of CB17:SCID mouse xenografted with human VCaP cells at 20 mg/kg, po measured at 24 hrs by LCMS analysis; assay type: ADME, organism-based; settings: read-out: Drug uptake; outline: as §1
[10] = Drug distribution in tumor of CB17:SCID mouse xenografted with human VCaP cells at 20 mg/kg, po measured at 6 hrs by LCMS analysis; assay type: ADME, organism-based, Neoplasm; settings: read-out: Drug uptake; outline: as §1
[11] = Drug distribution in tumor of CB17:SCID mouse xenografted with human VCaP cells at 20 mg/kg, po measured at 24 hrs by LCMS analysis; assay type: ADME, organism-based, Neoplasm; settings: read-out: Drug uptake; outline: as §1
[12] = biological target: Protein cereblon/Androgen receptor (Homo sapiens, UniProt P10275+Q96SW2, T878A); settings: lncap
[13] = Half life in SCID mouse at 1 mg/kg, iv by LC-MS/MS analysis; assay type: ADME, organism-based; settings: in vivo
Outline: (§2)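 Male mice were given a single intravenous dose. Plasma drug levels were measured by a validated LC–MS/MS method (C18 column, 0.1% formic acid water/acetonitrile gradient, 0.4 mL/min). Parameters came from noncompartmental analysis.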

[14] = AUC (0 to t) in SCID mouse at 1 mg/kg, iv by LC-MS/MS analysis; assay type: ADME, organism-based; design: dose 1 mg/kg; settings: in vivo; outline: as §2
[15] = Volume of distribution at steady state in SCID mouse at 1 mg/kg, iv by LC-MS/MS analysis; assay type: ADME, organism-based; settings: in vivo, read-out: Vdss
Outline: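 Male mice were used, three sacrificed per time-point, with 300 μL blood collected and plasma stored at −80 °C. Drug was quantified by a validated LC–MS/MS method on a C18 column with a 0.1% formic acid water/acetonitrile gradient at 0.4 mL/min. PK parameters were derived by noncompartmental analysis.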

[16] = Tmax in SCID mouse at 3 mg/kg, po by LC-MS/MS analysis; assay type: ADME, organism-based; settings: in vivo
Outline: (§3)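 Nontumor-bearing male mice were given a single oral gavage dose in 100% PEG200. Three mice were sacrificed per time point, and 300 μL blood was taken from each for plasma, stored at −80 °C. Drug was quantified by LC–MS/MS on a C18 column with a 0.1% formic acid water/acetonitrile gradient at 0.4 mL/min. Parameters came from noncompartmental analysis.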

[17] = Half life in SCID mouse at 3 mg/kg, po by LC-MS/MS analysis; assay type: ADME, organism-based; settings: in vivo; outline: as §3
[18] = Cmax in SCID mouse at 3 mg/kg, po by LC-MS/MS analysis; assay type: ADME, organism-based; design: route oral, dose 3 mg/kg; settings: in vivo; outline: as §3
[19] = AUC (0 to t) in SCID mouse at 3 mg/kg, po by LC-MS/MS analysis; assay type: ADME, organism-based; design: dose 3 mg/kg; settings: in vivo; outline: as §3
[20] = system: VCaP; experiment: Antitumor activity against human VCaP cells xenografted in CB17:SCID mouse assessed as reduction in AR protein level in tumor at 10 mg/kg, po for 3 days measured at 3 hrs by Western blot analysis; assay type: functional; settings: 72 h, time 3 day
Outline: (§4)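 Male CB17 SCID mice bearing subcutaneous VCaP tumors (5 × 10^6 cells in Matrigel); dosed by oral gavage in 100% PEG200 at 10 mg/kg daily for 3 days; tumors harvested 3, 6 and 24 h post-dose, lysed in RIPA, Western blot for AR with GAPDH loading control, bands quantified by densitometry relative to loading control.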

[21] = system: VCaP; experiment: Antitumor activity against human VCaP cells xenografted in CB17:SCID mouse assessed as reduction in AR protein level in tumor at 10 mg/kg, po for 3 days measured at 6 hrs by Western blot analysis; assay type: functional; settings: 72 h, time 3 day; outline: as §4
[22] = system: VCaP; experiment: Antitumor activity against human VCaP cells xenografted in CB17:SCID mouse assessed as reduction in AR protein level in tumor at 10 mg/kg, po for 3 days measured at 24 hrs by Western blot analysis; assay type: functional; settings: 72 h, time 3 day; outline: as §4

Chain of Protein cereblon/Androgen receptor (Homo sapiens, UniProt P10275+Q96SW2) (P10275 whole entry): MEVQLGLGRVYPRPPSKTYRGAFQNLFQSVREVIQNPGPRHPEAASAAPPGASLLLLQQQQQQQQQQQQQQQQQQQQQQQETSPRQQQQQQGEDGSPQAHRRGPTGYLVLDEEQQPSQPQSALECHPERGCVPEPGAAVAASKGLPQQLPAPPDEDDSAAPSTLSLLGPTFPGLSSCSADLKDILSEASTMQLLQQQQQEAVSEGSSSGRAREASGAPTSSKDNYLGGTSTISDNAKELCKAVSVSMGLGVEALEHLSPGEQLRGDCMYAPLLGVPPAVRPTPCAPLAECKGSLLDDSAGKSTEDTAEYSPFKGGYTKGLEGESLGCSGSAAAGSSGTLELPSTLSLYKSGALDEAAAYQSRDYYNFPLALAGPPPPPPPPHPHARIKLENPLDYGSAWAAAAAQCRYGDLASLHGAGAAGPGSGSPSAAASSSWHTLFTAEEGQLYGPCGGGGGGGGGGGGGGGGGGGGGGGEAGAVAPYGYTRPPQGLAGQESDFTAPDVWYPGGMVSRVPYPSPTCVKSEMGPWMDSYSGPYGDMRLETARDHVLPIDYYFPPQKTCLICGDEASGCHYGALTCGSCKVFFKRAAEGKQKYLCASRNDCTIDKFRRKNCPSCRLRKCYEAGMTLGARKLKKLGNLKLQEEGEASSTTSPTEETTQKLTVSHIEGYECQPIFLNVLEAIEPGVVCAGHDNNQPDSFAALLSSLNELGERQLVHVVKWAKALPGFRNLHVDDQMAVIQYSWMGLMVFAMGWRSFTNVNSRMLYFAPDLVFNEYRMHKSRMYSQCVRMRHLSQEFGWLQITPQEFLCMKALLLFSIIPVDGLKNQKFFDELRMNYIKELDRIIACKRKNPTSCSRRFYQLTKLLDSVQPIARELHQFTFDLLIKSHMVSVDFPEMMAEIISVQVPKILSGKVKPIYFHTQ
Chain of Protein cereblon/Androgen receptor (Homo sapiens, UniProt P10275+Q96SW2) (Q96SW2 whole entry): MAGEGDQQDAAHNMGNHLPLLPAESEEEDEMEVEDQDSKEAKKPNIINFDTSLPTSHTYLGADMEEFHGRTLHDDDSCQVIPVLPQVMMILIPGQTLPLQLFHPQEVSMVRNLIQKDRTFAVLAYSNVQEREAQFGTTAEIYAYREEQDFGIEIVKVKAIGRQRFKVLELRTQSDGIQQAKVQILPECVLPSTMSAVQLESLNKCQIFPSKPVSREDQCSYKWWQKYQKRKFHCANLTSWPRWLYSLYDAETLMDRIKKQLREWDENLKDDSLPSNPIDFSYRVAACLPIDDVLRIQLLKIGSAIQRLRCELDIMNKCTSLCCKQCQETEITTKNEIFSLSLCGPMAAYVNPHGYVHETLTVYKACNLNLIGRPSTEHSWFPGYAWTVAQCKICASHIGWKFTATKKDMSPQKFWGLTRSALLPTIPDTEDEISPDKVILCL
Chain of Protein cereblon/Androgen receptor (Homo sapiens, UniProt P10275+Q96SW2, T878A) (P10275 whole entry T878A, stated change not applied): as the sequence (P10275 whole entry) above, with T878A counted along it
Chain of Protein cereblon/Androgen receptor (Homo sapiens, UniProt P10275+Q96SW2, T878A) (Q96SW2 whole entry, stated change not applied): as the sequence (Q96SW2 whole entry) above

DC50 [1]: 0.9 nM
SMILES: N#Cc1ccc(O[C@H]2CC[C@H](NC(=O)c3ccc(N4CCN(CCCCCNc5ccc6c(c5)C(=O)N(C5CCC(=O)NC5=O)C6=O)CC4)cc3)CC2)cc1Cl (stereo partly drawn)

DC50 [1]: 0.7 nM
SMILES: N#Cc1ccc(O[C@H]2CC[C@H](NC(=O)c3ccc(NCCCCCCCNc4ccc5c(c4)C(=O)N(C4CCC(=O)NC4=O)C5=O)cc3)CC2)cc1Cl (stereo partly drawn)

SMILES: CN(c1ccc(C#N)c(Cl)c1)[C@H]1CC[C@H](NC(=O)c2ccc(N3CC(N4CCN(c5ccc6c(c5)C(=O)N(C5CCC(=O)NC5=O)C6=O)CC4)C3)cc2)CC1 (stereo partly drawn)
F [2]: 67% | IC50 [3]: 5.1 nM | IC50 [4]: 21.7 nM | inhibition [5]: Active | concentration at 6 h [6]: 181 ng/mL | concentration at 24 h [7]: 106 ng/mL | concentration at 6 h [8]: 108 ng/g | concentration at 24 h [9]: 123 ng/g | concentration at 6 h [10]: 129 ng/g | concentration at 24 h [11]: 116 ng/g | DC50 [12]: 1.3 nM

DC50 [1]: 0.8 nM
SMILES: N#Cc1ccc(O[C@H]2CC[C@H](NC(=O)c3ccc(N4CCN(CCNc5ccc6c(c5)C(=O)N(C5CCC(=O)NC5=O)C6=O)CC4)cc3)CC2)cc1Cl (stereo partly drawn)

DC50 [1]: 1.5 nM
SMILES: N#Cc1ccc(O[C@H]2CC[C@H](NC(=O)c3ccc(NCCCCCCCCNc4ccc5c(c4)C(=O)N(C4CCC(=O)NC4=O)C5=O)cc3)CC2)cc1Cl (stereo partly drawn)

DC50 [1]: 0.2 nM | half-life [13]: 6.1 h | AUC(0-t) [14]: 2420 ng·h/mL | Vd [15]: 3 L/kg | Tmax [16]: 4 h | half-life [17]: 5.6 h | Cmax [18]: 207 ng/mL | AUC(0-t) [19]: 2150 ng·h/mL | F [2]: 30%
SMILES: N#Cc1ccc(O[C@H]2CC[C@H](NC(=O)c3ccc(N4CCC(N5CCN(c6ccc7c(c6)C(=O)N(C6CCC(=O)NC6=O)C7=O)CC5)CC4)cc3)CC2)cc1Cl (stereo partly drawn)

DC50 [1]: 0.1 nM
SMILES: N#Cc1ccc(O[C@H]2CC[C@H](NC(=O)c3ccc(N4CCN(C5CN(c6ccc7c(c6)C(=O)N(C6CCC(=O)NC6=O)C7=O)C5)CC4)cc3)CC2)cc1Cl (stereo partly drawn)

SMILES: N#Cc1ccc(N[C@H]2CC[C@H](NC(=O)c3ccc(N4CCC(N5CCN(c6ccc7c(c6)C(=O)N(C6CCC(=O)NC6=O)C7=O)CC5)CC4)cc3)CC2)cc1Cl (stereo partly drawn)
IC50 [3]: 16.6 nM

DC50 [1]: 0.6 nM
SMILES: N#Cc1ccc(O[C@H]2CC[C@H](NC(=O)c3ccc(NCCCCCCNc4ccc5c(c4)C(=O)N(C4CCC(=O)NC4=O)C5=O)cc3)CC2)cc1Cl (stereo partly drawn)

SMILES: CC1(C)C(=O)N(c2ccc(C#N)c(C(F)(F)F)c2)C(=S)N1c1ccc(C(=O)N2CCN(C3CCN(c4ccc5c(c4)C(=O)N(C4CCC(=O)NC4=O)C5=O)CC3)CC2)c(F)c1 (stereo not drawn)
IC50 [3]: > 1000 nM

DC50 [1]: 0.2 nM
SMILES: N#Cc1ccc(O[C@H]2CC[C@H](NC(=O)c3ccc(NCCCCCNc4ccc5c(c4)C(=O)N(C4CCC(=O)NC4=O)C5=O)cc3)CC2)cc1Cl (stereo partly drawn)

SMILES: CC(O)(CS(=O)(=O)c1ccc(N2CCN(C3CCN(c4ccc5c(c4)C(=O)N(C4CCC(=O)NC4=O)C5=O)CC3)CC2)cc1)C(=O)Nc1ccc(C#N)c(C(F)(F)F)c1 (stereo not drawn)
IC50 [3]: > 1000 nM

SMILES: CN(c1ccc(C#N)c(Cl)c1)[C@H]1CC[C@H](NC(=O)c2ccc(N3CCC(N4CCN(c5ccc6c(c5)C(=O)N(C5CCC(=O)NC5=O)C6=O)CC4)CC3)cc2)CC1 (stereo partly drawn)
F [2]: 44% | concentration at 6 h [6]: 208 ng/mL | concentration at 24 h [7]: 65 ng/mL | concentration at 6 h [8]: 67 ng/g | concentration at 24 h [9]: 4 ng/g | concentration at 6 h [10]: 306 ng/g | concentration at 24 h [11]: 137 ng/g

DC50 [1]: 0.3 nM
SMILES: N#Cc1ccc(O[C@H]2CC[C@H](NC(=O)c3ccc(N4CCN(C5CCN(c6ccc7c(c6)C(=O)N(C6CCC(=O)NC6=O)C7=O)CC5)CC4)cc3)CC2)cc1Cl (stereo partly drawn)

SMILES: CN(c1ccc(C#N)c(Cl)c1)[C@H]1CC[C@H](NC(=O)c2ccc(N3CCN(C4CCN(c5ccc6c(c5)C(=O)N(C5CCC(=O)NC5=O)C6=O)CC4)CC3)cc2)CC1 (stereo partly drawn)
Vd [15]: 2.6 L/kg | F [2]: 29% | IC50 [3]: 0.8 nM | IC50 [4]: 22.3 nM | inhibition [5]: Active | concentration at 6 h [6]: 37 ng/mL | concentration at 24 h [7]: 38 ng/mL | concentration at 6 h [8]: 58 ng/g | concentration at 24 h [9]: 83 ng/g | concentration at 6 h [10]: 120 ng/g | concentration at 24 h [11]: 176 ng/g | inhibition in vivo at 10 mg/kg [20]: 74% | inhibition in vivo at 10 mg/kg [21]: 70% | inhibition in vivo at 10 mg/kg [22]: 20% | DC50 [12]: 0.4 nM
